Reference: ChEMBL document CHEMBL1145075, “A new class of diamine-based human histamine H3 receptor antagonists: 4-(aminoalkoxy)benzylamines” (J Med Chem, 2003)
pKi: −log10 of the molar value.

Assays:
Histamine H3 receptor [1] = target: T1, Histamine H3 receptor (Homo sapiens, UniProt Q9Y5N1); assay: In vitro binding affinity for human Histamine H3 receptor by displacing N-[3H]-methylhistamine in SK-N-MC cells was determined; type: cell-based
In short: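 Cloned human H3 receptor stably expressed in SK-N-MC cells; binding run per an earlier published procedure.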

Histamine H3 receptor [2] = target: T1, Histamine H3 receptor; assay: Histamine-induced inhibition of forskolin- stimulated cAMP accumulation in SK-N-MC cells overexpressing the human Histamine H3 receptor; type: functional, cell-based; conditions: read-out: pA2 (converted)
In short: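 SK-N-MC sublines stably expressing human H3 receptor plus β-galactosidase reporter driven by multiple cAMP responsive elements. Compound added to media, forskolin (5 μM final) 5 min later, then 6 h at 37 °C. Cells PBS-washed, lysed, color developed with chlorophenol red β-D-galactopyranoside, absorbance 570 nm. pA2 from Schild regression of EC50 values.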

[3] = Human plasma protein binding activity was determined; type: ADME, cell-free
In short: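 Human plasma protein binding measured by an outside contract laboratory.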

[4] = stabilit in human liver microsome expressed as Half life; type: ADME; conditions: liver microsomes
In short: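 Stability in human liver microsomes measured by an outside contract laboratory; reported as half-life.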

Histamine H3 receptor [5] = target: Histamine H3 receptor (Rattus norvegicus, UniProt Q9QYN8); assay: In vitro binding affinity for rat Histamine H3 receptor by displacing N-[3H]-methylhistamine in rat cortex membranes was determined
Histamine H3 receptor (Rattus norvegicus, UniProt Q9QYN8), sequence (Q9QYN8 whole entry): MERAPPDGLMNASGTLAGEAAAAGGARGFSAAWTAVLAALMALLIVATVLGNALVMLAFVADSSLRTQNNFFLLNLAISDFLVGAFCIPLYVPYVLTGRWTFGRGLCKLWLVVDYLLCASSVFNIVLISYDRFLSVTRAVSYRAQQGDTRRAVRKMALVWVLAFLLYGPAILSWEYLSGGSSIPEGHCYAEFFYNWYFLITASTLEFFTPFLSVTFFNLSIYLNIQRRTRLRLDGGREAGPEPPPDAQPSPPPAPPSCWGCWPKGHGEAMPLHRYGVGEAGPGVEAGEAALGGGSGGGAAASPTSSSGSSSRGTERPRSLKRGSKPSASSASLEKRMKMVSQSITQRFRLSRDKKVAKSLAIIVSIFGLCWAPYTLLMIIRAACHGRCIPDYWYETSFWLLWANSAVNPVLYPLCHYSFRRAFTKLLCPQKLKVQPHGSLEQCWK

T1 sequence (Q9Y5N1 whole entry): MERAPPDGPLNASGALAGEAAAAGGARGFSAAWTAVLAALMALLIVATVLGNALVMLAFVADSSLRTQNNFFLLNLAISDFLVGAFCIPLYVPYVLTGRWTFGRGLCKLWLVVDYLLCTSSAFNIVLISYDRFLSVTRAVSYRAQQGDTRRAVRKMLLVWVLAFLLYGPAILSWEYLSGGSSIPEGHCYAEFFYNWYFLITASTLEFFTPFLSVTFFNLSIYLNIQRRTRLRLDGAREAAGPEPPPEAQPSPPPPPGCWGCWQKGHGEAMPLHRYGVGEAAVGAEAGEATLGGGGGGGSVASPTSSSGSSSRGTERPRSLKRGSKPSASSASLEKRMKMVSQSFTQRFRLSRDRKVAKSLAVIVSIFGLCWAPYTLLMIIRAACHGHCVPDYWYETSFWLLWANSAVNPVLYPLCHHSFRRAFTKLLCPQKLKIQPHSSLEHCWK

| SMILES | pKi (Histamine H3 receptor [1]) | also measured |
| --- | --- | --- |
| c1ccc2c(c1)CCC2NCc1ccc(OCCCN2CCCCC2)cc1 (stereo not given) | 9.08 |  |
| c1cc(OCCCC2CCCCC2)ccc1CN1CCCCC1 | 6.20 |  |
| CN1CCN(Cc2ccc(OCCCN3CCCCC3)cc2)CC1 | 8.87 |  |
| c1cc(OCCN2CCCCC2)ccc1CN1CCCCC1 | 8.05 | Kb (Histamine H3 receptor [2]): 8.91 nM |
| CCN(CC)CCOc1ccc(CN2CCCCC2)cc1 | 7.30 |  |
| OC1CCN(Cc2ccc(OCCCN3CCCCC3)cc2)CC1 | 9.13 | Kb (Histamine H3 receptor [2]): 0.229 nM |
| c1cc(OCCCN2CCCCC2)ccc1CNC1CCCCC1 | 9.29 | Kb (Histamine H3 receptor [2]): 0.195 nM |
| c1ccc2c(c1)CCN(Cc1ccc(OCCCN3CCCCC3)cc1)C2 | 8.77 |  |
| c1ccc(NCc2ccc(OCCCN3CCCCC3)cc2)cc1 | 8.08 |  |
| CN(C)CCOc1ccc(CN2CCCCC2)cc1 | 8.41 | Kb (Histamine H3 receptor [2]): 10.5 nM |
| c1cc(OCCCN2CCCCC2)ccc1CC1CCCCC1 | 7.30 |  |
| CN(C)Cc1ccc(OCCCN2CCCCC2)cc1 | 9.03 |  |
| c1cc(OCCCN2CCCCC2)ccc1CN1CCOCC1 | 9.06 | Kb (Histamine H3 receptor [2]): 0.537 nM |
| c1ccc(CC2CCN(Cc3ccc(OCCCN4CCCCC4)cc3)CC2)cc1 | 8.82 |  |
| CCN(CC)CCCOc1ccc(CN2CCCCC2)cc1 | 8.91 |  |
| c1cc(OCCCN2CCOCC2)ccc1CN1CCCCC1 | 8.64 |  |
| NC(=O)C1CCN(Cc2ccc(OCCCN3CCCCC3)cc2)CC1 | 9.02 |  |
| c1cc(OCCCN2CCCCC2)ccc1CN1CCCCC1 [JNJ-5207852] |  | Binding [3]: 54%; half-life [4]: > 24 h; pKi (Histamine H3 receptor [5]): 9.34 |
